# Source: PMC10450003 (Clinical Pharmacokinetics, 2023)
# Like-named read-outs stand apart in the source and are kept apart here.
# What was measured:
# [1] = test system: CYP1A2, CYP2C19, CYP2C8, CYP2C9, CYP2D6, or CYP3A; conditions: human hepatic microsomes or in vitro hepatocytes; cited from earlier work
# [2] = Mass balance: recovery of radioactive dose in urine, feces and dialysate; format: in vivo, human; conditions: subjects on hemodialysis; sum of all dialysis treatments (3 times per week, 4 h); total radioactivity (LSC); mean, n = 6
# [3] = Metabolite profiling in pooled fecal homogenate; format: in vivo, human; conditions: subjects on hemodialysis
# [4] = test system: other receptors, ion channels, or transporters; conditions: other than kappa-opioid receptor; cited from earlier work
# [5] = format: in vivo, human; conditions: for total radioactivity in whole blood lower than that in plasma: based on mean Cmax and AUCinf; for time to maximum concentration (post-dose): single IV bolus
# In short: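 Six healthy and six HD adult males received one 1 mL IV bolus of [14C]-labelled test compound in 0.9% NaCl: 100 μCi, about 200 μg, 1.7–3.0 μg/kg. HD subjects were dosed via the dialysis port after the last weekly dialysis. Plasma aliquots were counted by LSC; whole blood was combusted in an oxidizer before LSC. Results were converted to ng-eq. Noncompartmental analysis used actual sample times and dose: Cmax, tmax, AUClast, AUCinf, t1/2, CL, Vz.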
# [6] = cited from earlier work
# [7] = Safety: adverse events in the phase 1 study; format: in vivo, human
smiles,measurement,setting,value
"CC(C)C[C@@H](NC(=O)[C@@H](Cc1ccccc1)NC(=O)[C@H](N)Cc1ccccc1)C(=O)N[C@H](CCCCN)C(=O)N1CCC(N)(C(=O)O)CC1 [Difelikefalin, 4-amino-1-[(2R)-6-amino-2-[[(2R)-2-[[(2R)-2-[[(2R)-2-amino-3-phenylpropanoyl]amino]-3-phenylpropanoyl]amino]-4-methylpentanoyl]amino]hexanoyl]piperidine-4-carboxylic acid]",metabolism by cytochrome P450 (CYP) enzymes,[1],not metabolized
same,Percent of dose recovered in dialysate,[2],19.5%
same,share of total radioactivity excreted in feces recovered as unchanged difelikefalin,[3],84.8%
same,"activity at other receptors, ion channels, or transporters",[4],"no activity at other receptors, ion channels, or transporters"
same,total radioactivity in whole blood lower than that in plasma,[5]; healthy subjects,~45%
same,time to maximum concentration (post-dose),"[5]; healthy subjects, plasma total radioactivity",5 min
same,"mean AUC, subjects on HD versus healthy subjects","[5]; plasma total radioactivity, ratio of mean AUC, HD higher",approximately 11 fold
same,total radioactivity in whole blood lower than that in plasma,[5]; subjects on hemodialysis,approximately 38%
same,time to maximum concentration (post-dose),"[5]; subjects on hemodialysis, plasma total radioactivity",5 min
same,"abuse potential, physical dependence, respiratory depression",[6],"no abuse potential, no physical dependence, and no respiratory depression effects"
same,TEAEs considered by the investigator unrelated to study treatment,[7]; all 12 participants,17 of 24
same,subjects reporting treatment-emergent AEs (TEAEs),"[7]; healthy subjects, of n = 6",three of the six
